Data as given in PubChem BioAssay AID504490 (NMMLSC, 2011).
Screen size: about 340,000 compounds; about 1,100 (0.32%) were called active.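 How the source made its calls: active means inhibition above a set limit, near 3 SD of compounds lacking own fluorescence (cut at about 54% in these data); inactive means the rest.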 What follows is part of a selection rich in actives, with near analogues and random picks from the rest.

tested on: beta-arrestin 1 C-terminal peptide binding to AP2 beta2-adaptin appendage (human); test: blockers of arrestin peptide association with AP2 adaptin – biochemical, GPCR trafficking, flow cytometry, primary screen (AID 504490); settings: FITC-arrestin peptide / GST-AP2 beads, at 10 µM, hits give high values, AP2 beta2 appendage carries R879A mutation;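 further: plate controls were DMSO wells for no effect and 5 µM unlabelled arrestin peptide for full effect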
Procedure, shortened: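 System: GST-AP2 R879A glutathione beads | Also added: FITC-arrestin peptide, 50 nM | Times: 12 min plus 1 h, RT | Signal: Bead flow cytometry, FITC channel | Buffer or medium: PBS with 0.05% Tween 20 and 0.1% BSA | Read-out basis: Percent drop in bead-associated FITC signal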

Row | SMILES | inhibition
1 | COc1ccc(C2c3[nH]c4ccccc4c3C[C@H]3C(=O)N(CC(C)C)CC(=O)N23)c(OC)c1 (stereo partly specified) | -2.46% (inactive)
2 | S=c1ccc2ccccc2[nH]1 | -7.56% (inactive)
3 | COc1ccc2c(CC(=O)N3CCc4cc(OC)c(OC)cc4C3)coc2c1 | -6.31% (inactive)
4 | CCOc1ccccc1OCC(=O)Nc1ccccc1C(=O)NC1CC1 | -8.99% (inactive)
5 | Cc1cc(/C=C2\SC(=O)N(C)C2=O)c(C)n1-c1cccc(C(=O)O)c1 | 54.7% (active)
6 | CN(C(=O)COC(=O)c1cc(=O)[nH]c2ccccc12)C1CCCCC1 | 54.7% (active)
7 | COc1cccc(CN2CCNC(=O)C2CC(=O)N(C)CCc2ccccn2)c1 (stereo unspecified) | -2.95% (inactive)
8 | CC(Sc1ncnc2c1cnn2-c1ccccc1)C(=O)Nc1ccc(N2CCOCC2)cc1 (stereo unspecified) | 52.7% (inactive)
9 | CCc1noc(C)c1C(=O)N1CCCC(N2CCN(c3ccc(F)cc3)CC2)C1 (stereo unspecified) | 7.14% (inactive)
10 | COc1ccccc1NC(=O)c1c(Br)cnn1C | 6.15% (inactive)
11 | CCOC(=O)N1CCN(C(=O)CNC(=O)Cc2ccc(Cl)cc2)CC1 | 87.5% (active)
12 | CCOC(=O)N1CCN(C(=O)Cc2ccc(-n3c(=S)[nH]c4ccccc4c3=O)cc2)CC1 | -0.7% (inactive)
13 | C=CC(=O)Nc1ccc(Nc2ccnc(Nc3ccc(N4CCN(C)CC4)cc3)n2)cc1 | 55.9% (active)
14 | Cc1ccc(S(=O)(=O)N2CCCCC2)cc1NC(=O)c1cccnc1 | 65.4% (active)
15 | CCCCNc1nc2c(c(=O)n(C)c(=O)n2C)n1Cc1cccc(OC)c1 | 13.6% (inactive)
16 | CCCCNC(=O)C1CCCN(S(=O)(=O)c2ccc(S(=O)(=O)NCC(C)C)cc2)C1 (stereo unspecified) | 4.41% (inactive)
17 | C/C(=N\Nc1ccc([N+](=O)[O-])cc1)c1ccc(-n2nncc2C(C)(C)C)cc1 | 93.7% (active)
18 | Cc1csc(NC(=O)C2=COCCO2)n1 | 17.8% (inactive)
19 | Cc1ccc(CN2C(=O)CCC2C(=O)NCCCN2CCCCC2C)cc1 (stereo unspecified) | 102% (active)
20 | Cc1ccc(C2(C)NC(=O)N(CC(=O)Nc3ccccc3C(=O)N3CCCCC3)C2=O)cc1 (stereo unspecified) | 56.8% (active)
21 | CCOc1ccc(C(C)=O)cc1COC(=O)CN1C(=O)NC2(CCCC2)C1=O | 3.04% (inactive)

Row | SMILES | inhibition
22 | CCc1ccc(N(CC(=O)Nc2sc3c(c2C(=O)OC)CCCC3)S(C)(=O)=O)cc1 | -5.8% (inactive)
23 | O=P(c1ccc2c(c1)OCCO2)(N1CCOCC1)N1CCOCC1 | 1.28% (inactive)
24 | COc1cccc(C2SCC(=O)N2c2cccc(C)c2)c1OC (stereo unspecified) | 3.87% (inactive)
25 | CC(=O)NC(C)c1nc2ccccc2n1Cc1ccccc1F (stereo unspecified) | -8.31% (inactive)
26 | CCOc1ccc(-n2c(SCC(N)=O)nnc2-c2ccco2)cc1 | -5.91% (inactive)
27 | COCCNC(=O)c1snc2ccc(Cl)cc12 | 2.57% (inactive)
28 | Cn1c(N)c(C(=O)COC(=O)c2cnc(Cl)c(Cl)c2)c(=O)n(C)c1=O | -4.58% (inactive)
29 | COc1cccc(-n2c(SCC(=O)NC3CCS(=O)(=O)C3)nc3ccccc3c2=O)c1 (stereo unspecified) | -2.41% (inactive)
30 | COc1ccc(NC(=O)c2sc(N3CCOCC3)nc2-c2ccccc2)c(OC)c1 | 18.7% (inactive)
31 | Cc1cc(NC(=O)CCS(=O)(=O)c2ccc(F)cc2)no1 | -7.97% (inactive)
32 | Cc1cc(/C=C2\SC(=Nc3ccc(N4CCOCC4)cc3)N(C)C2=O)c(C)n1-c1cccnc1 | -3.18% (inactive)
33 | COC(=O)C1CC2=C(CC(C)(C)CC2=O)N(c2ccccc2)C1=O (stereo unspecified) | 54.1% (active)
34 | Cn1c(SCc2nc3ccccc3s2)nnc1-c1ccc2c(c1)OCO2 | -3.99% (inactive)
35 | C=C1c2cccc(OC)c2O[C@H](C(=O)OCC)[C@@H]1CCCCCC | -3.22% (inactive)
36 | Cc1cccn2c(=O)c(/C=C(\C#N)S(=O)(=O)c3ccc(Cl)cc3)c(N3CCC(C(N)=O)CC3)nc12 | 3.53% (inactive)
37 | O=C(CCNC(=O)c1ccccc1Cl)NCc1ccco1 | -2.42% (inactive)
38 | CN(C)c1ccc(C2N(C)C(=O)c3ccccc3N2C)cc1 (stereo unspecified) | -7.07% (inactive)
39 | Cc1cccc(N2CCN(c3ccc(NC(=O)/C=C\C(=O)O)cc3)CC2)c1 | 15.9% (inactive)
40 | CN1CCN(S(=O)(=O)c2ccc(NC(=O)C3CCCO3)cc2)CC1 (stereo unspecified) | -5.38% (inactive)
41 | NS(=O)(=O)c1ccc(CCNC(=O)CNC(=O)Cc2ccccc2)cc1 | 3.4% (inactive)
42 | COc1ccc(C(=O)Nc2ccc(-n3nncc3C(C)(C)C)cc2)cc1 | -18.4% (inactive)

Row | SMILES | inhibition
43 | CC1CCN(C(=O)COC(=O)c2cc(=O)[nH]c3ccccc23)CC1 | -3.58% (inactive)
44 | CC(C)C1C2=C(CC(C)(C)CC2=O)ON1c1ccccc1 (stereo unspecified) | 14.7% (inactive)
45 | CCOc1ccc(/C=C2\SC(=S)N(NC(=O)c3ccncc3)C2=O)cc1OC | 18.7% (inactive)
46 | CC(C)(Oc1ccc(Cl)cc1)C(=O)OCC(=O)NCCc1ccc(S(N)(=O)=O)cc1 | 19% (inactive)
47 | C=CCOc1c(CNn2cn[nH]c2=S)cccc1OC | 0.65% (inactive)
48 | CCNc1c(NS(=O)(=O)c2ccc(C3CCCCC3)cc2)c(=O)oc2ccccc12 | 27.9% (inactive)
49 | CCCCN(C(=O)CSCc1ccc(C)cc1)c1c(N)n(Cc2ccccc2)c(=O)[nH]c1=O | -0.62% (inactive)
50 | Cc1cc(C)cc(Oc2nc3c(C)cccn3c(=O)c2/C=C(\C#N)C(=O)NC2CCS(=O)(=O)C2)c1 (stereo unspecified) | 77.2% (active)
51 | COc1ccc(CN2CCN(C(=O)CCC(=O)Nc3nnc(C(C)C)s3)CC2)cc1F | 17.3% (inactive)
52 | CCN1C[C@@H]2[C@@H]3C(=O)N(Cc4ccccc4)C(=O)[C@@H]3[C@](Cc3ccccc3)(C(=O)OC)N2C1=NC1CCCCC1 | 4.73% (inactive)
53 | COc1cc2c(cc1NC(=O)COC(=O)/C=C/c1ccccc1)oc1ccccc12 | 105% (active)
54 | CCOC(=O)C(CO)NC(=O)C1(NC(C)=O)CCCC1 (stereo unspecified) | 2.61% (inactive)
55 | COC(=O)C1=C(C)N(C)C(C)=C(C(=O)OC)C1c1cccc(Br)c1 | -3.12% (inactive)
56 | CCC1(C(=O)c2ccccc2)C(c2cccc([N+](=O)[O-])c2)C1(C(=O)OC)C(=O)OC (stereo unspecified) | -3.23% (inactive)
57 | CCOc1ccc(C(=O)NC2CCN(CC(=O)NCc3cccs3)CC2)cc1 | 54.6% (active)
58 | COc1cccc(/C=C2/SC(=S)N(CC(=O)NC3C=CS(=O)(=O)C3)C2=O)c1 (stereo unspecified) | -14% (inactive)
59 | O=C(NCc1ccco1)c1ccc(CS(=O)(=O)Cc2ccc(F)cc2)o1 | 97% (active)
60 | C[C@@H]1CC[C@@]2(OC1)O[C@H]1C[C@H]3[C@@H]4CC=C5C[C@@H](O)[C@H](O)C[C@]5(C)C4CC[C@]3(C)[C@H]1[C@@H]2C (stereo partly specified) | 26.8% (inactive)
61 | O=C(CCCNS(=O)(=O)c1cccc2nsnc12)NCCN1CCN(c2ccccc2F)CC1 | 5.08% (inactive)
